Experimental data pooled from the literature.
Compare with care: the assays were run in different laboratories.
Target: Leukocyte tyrosine kinase receptor (LTK, Homo sapiens, UniProt P29376)

SMILES	observed	technique	concentration	remaining binding [%]
CS(=O)(=O)N1CCCC(NC(=O)[C@H](CCC2CCCCC2)NC(=O)c2ccc(CNc3ncnc4c3nnn4-c3ccccc3)cc2)C1 (stereo partly shown)	cell-free assay	competition with immobilised ligand	0.1 µM	100
O=C(NCC1CCOCC1)c1n[nH]cc1NC(=O)c1c(F)cccc1F	binding	competition with immobilised ligand	1 µM	100
C[C@H]1CCN(c2nccc(-c3cnn4ncccc34)n2)C1	binding	–	1 µM	91
CC(=O)C1=C(C)N(c2cccc(C(F)(F)F)c2)C(=O)N[C@@H]1c1ccc(C#N)nc1	cell-free assay	competition with immobilised ligand	1 µM	92.6
CC1CCCN1c1nccc(-c2cnn3ncccc23)n1 (stereo not shown)	binding	–	1 µM	100
C=CC(=O)N1CCC(C(=O)NCC(=O)N2CCN(c3nc(-c4cnc(N)nc4C(F)F)nc(N4CCOCC4)n3)CC2)CC1	binding	competition with immobilised ligand	1 µM	100
Cc1cc(-c2cc(C(F)(F)F)ccc2O[C@H]2C[C@@]2(CNS(=O)(=O)c2ccc([N+](=O)[O-])cc2)c2ccc(F)cc2F)[nH]n1	cell-free assay	competition with immobilised ligand	0.3 µM	6.9
O=C(NCCCN1CCOCC1)c1ccc(Nc2nccc(-c3cc4ccccc4s3)n2)cc1	binding	competition with immobilised ligand	1 µM	100
O=C(NS(=O)(=O)c1ccc(NCC2CCOCC2)c([N+](=O)[O-])c1)c1ccc(N2CCN(Cc3ccc(C(F)(F)F)cc3-c3ccc(Cl)cc3)CC2)cc1Oc1cnc2[nH]ccc2c1	cell-free assay	competition with immobilised ligand	1 µM	100
O=C(c1ccc(Nc2nccc(-c3cc4ccccc4s3)n2)cc1)N1CCC(N2CCCC2)CC1	binding	competition with immobilised ligand	1 µM	100
COc1ccc2cc(OCC3(C(=O)O)CN(C(=O)c4ccc(F)cc4)C3)ccc2c1	cell-free assay	competition with immobilised ligand	1 µM	100
COc1ncc2cc3ccccc3nc2c1C#N	cell-free assay	competition with immobilised ligand	5 µM	100
CCCOc1ccc([C@@H]2[C@@H](C(=O)O)[C@H](c3ccc4c(c3)OCO4)CN2CC(=O)Nc2c(CC)cccc2CC)cc1	cell-free assay	competition with immobilised ligand	1 µM	100
CN(C)c1nccc(-c2cnn3ncccc23)n1	binding	–	1 µM	92
Cc1cc(-n2nc(Cc3cc(F)cc(C(F)(F)F)c3)nc2C)ccc1C(N)=O	cell-free assay	competition with immobilised ligand	1 µM	100
N[C@@H]1CCN(c2nccc(-c3cnn4ncccc34)n2)C1	binding	–	1 µM	100
CNC(=O)[C@@H]1CC[C@@H](n2c(-c3ccc4cnccc4c3)nc3ccc(C(=O)NCc4cccc(C(N)=O)c4)cc32)C1	binding	competition with immobilised ligand	1 µM	89
CN(CCCC(F)(F)F)c1nccc(-c2cnn3ncccc23)n1	binding	–	1 µM	96
C[C@@H](c1ccc(-n2cnc3c(N)ncnc32)cc1)N1CCc2nn(C)c(Cc3ccccc3)c2C1=O	binding	competition with immobilised ligand	0.1 µM	87
Cc1cnn2ncc(-c3ccnc(N(C)C)n3)c2c1	binding	–	1 µM	98
COc1cnc(Nc2cccc(S(N)(=O)=O)c2)nc1N1CCN(c2ccccc2)CC1	binding	competition with immobilised ligand	1 µM	100
O=C(c1ccc(Nc2ncc(Cl)c(-c3cc4ccccc4s3)n2)cc1)N1CCC(N2CCCC2)CC1	binding	competition with immobilised ligand	1 µM	100
